ChEMBL document CHEMBL3244321, “Nitramino acids. Synthesis and biological evaluation of 1-nitroproline, 1-nitropipecolic acid, and N-nitrosarcosine” (J Med Chem, 1977)
Activity calls are given as the source filed them. The calls are words filed in the database; no cut-off is given here.

Legend:
Salmonella typhimurium [1] = assay: Mutagenicity in Salmonella typhimurium TA100 assessed as revertant colonies at 300 umol incubated under anaerobic conditions for 16 to 17 hrs followed by 48 hrs under aerobic conditions by Ames test; assay type: toxicity, organism-based; settings: salmonella enterica subsp. enterica serovar typhimurium
In short: (§1)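 Ames plate-incorporation assay. Overnight TA-100 nutrient-broth culture, about 10^7 cells per plate. Compound solutions were adjusted to pH 7 and filter-sterilized, then mixed in a histidine-biotin-limited agar overlay on minimal glucose agar, with or without S-9. S-9 was the 9000g supernatant of 25% liver homogenate in 0.15 M KCl from phenobarbital-treated male Sprague-Dawley rats. Plates were incubated aerobically at 37 °C in the dark for 2 days, or anaerobically (Gas-Pak) for 16-17 h and then aerobically for 48 h. Revertants were counted in triplicate and averaged. Matched vehicle/condition background was subtracted.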

Candida albicans [2] = assay: Antifungal activity against Candida albicans ATCC 11651 assessed as inhibition of fungal growth up to 100 ug/ml after 16 hrs by spectrophotometer; assay type: functional, organism-based
In short: (§2)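 Yeast nitrogen base (pH 7.0), with compound at 10, 25, 50 and 100 µg/mL. Incubated 16 h at 37 °C with 150 rpm rotary shaking. Turbidity was read at 600 nm.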

Pseudomonas aeruginosa = assay: Antibacterial activity against Pseudomonas aeruginosa ATCC 27853 assessed as inhibition of bacterial growth at up to 100 ug/ml after 7 hrs by spectrophotometer; assay type: functional, organism-based
In short: (§3)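 Tested at 10, 25, 50 and 100 µg/mL in Mueller-Hinton broth at 37 °C with rotary shaking at 150 rpm. Incubation was 16 h for E. coli and 7 h for P. aeruginosa. Growth was read turbidimetrically at 600 nm.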

[3] = Acute toxicity in ip dosed Swiss-Webster mouse measured after 72 hrs; assay type: organism-based; settings: in vivo
Salmonella typhimurium [4] = assay: Mutagenicity in Salmonella typhimurium TA100 assessed as revertant colonies at 300 umol incubated under aerobic conditions in dark for 2 days by Ames test; assay type: toxicity, organism-based; settings: salmonella enterica subsp. enterica serovar typhimurium, 48 h; in short: as §1
[5] = test system: Mycolicibacterium smegmatis; assay: Antibacterial activity against Mycobacterium smegmatis H607 assessed as inhibition of bacterial growth up to 100 ug/ml after 22 hrs by spectrophotometer; assay type: functional, organism-based
In short: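 Sauton synthetic medium, with compound at 10, 25, 50 and 100 µg/mL. Incubated 22 h at 37 °C with rotary shaking at 150 rpm. Growth was measured turbidimetrically at 600 nm.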

Escherichia coli = assay: Antibacterial activity against Escherichia coli ATCC 25922 assessed as inhibition of bacterial growth at up to 100 ug/ml after 16 hrs by spectrophotometer; assay type: functional, organism-based; in short: as §3
Salmonella typhimurium [6] = assay: Mutagenicity in Salmonella typhimurium TA100 assessed as revertant colonies at 300 umol incubated under anaerobic conditions for 16 to 17 hrs followed by 48 hrs under aerobic conditions by Ames test in presence of Sprague-Dawley rat liver S9 fraction; assay type: toxicity, organism-based; settings: salmonella enterica subsp. enterica serovar typhimurium; in short: as §1
Candida albicans [7] = assay: Antifungal activity against Candida albicans clinical isolate assessed as inhibition of fungal growth up to 100 ug/ml after 16 hrs by spectrophotometer; assay type: functional, organism-based; in short: as §2
Salmonella typhimurium [8] = assay: Mutagenicity in Salmonella typhimurium TA100 assessed as revertant colonies at 300 umol incubated under aerobic conditions in dark for 2 days by Ames test in presence of Sprague-Dawley rat liver S9 fraction; assay type: toxicity, organism-based; settings: salmonella enterica subsp. enterica serovar typhimurium, s9, 48 h; in short: as §1

| SMILES | Activity (Salmonella typhimurium [1]) | inhibition (Candida albicans [2]) | inhibition (Pseudomonas aeruginosa) | LD50 at 72 h [3] [µmol/kg] | Activity (Salmonella typhimurium [4]) | inhibition [5] | inhibition (Escherichia coli) | Activity (Salmonella typhimurium [6]) | inhibition (Candida albicans [7]) | Activity (Salmonella typhimurium [8]) |
| --- | --- | --- | --- | --- | --- | --- | --- | --- | --- | --- |
| O=C(O)C1CCCCN1[N+](=O)[O-] (racemic) | Non-toxic | inactive | inactive | 2100 | Non-toxic | inactive | inactive | Non-toxic | inactive | Non-toxic |
| O=C(O)[C@H]1CCCN1[N+](=O)[O-] | – | inactive | inactive | 1390 | – | inactive | inactive | – | inactive | – |
| O=C(O)[C@@H]1CCCN1[N+](=O)[O-] | Non-toxic | inactive | inactive | 1170 | Non-toxic | inactive | inactive | Non-toxic | inactive | Non-toxic |
